OX1R antag-1 = human HCRTR1 antagonism. CHO/OX1R cells, Fluo-8 calcium fluorescence, orexin A. inhibition, % at 5 µM. 330,000 compounds, 0.43% hits. AID 434989;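 active means inhibition above its plate's threshold, mean inhibition of all tested compounds on the plate plus 3 SD, cut at about 37% in these data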
zfTRPN1 agonist = zebrafish TRPN1 (NompC) channel agonism. AID 1424. HEK293 zebrafish TRPN1-YFP, Fluo-8 calcium fluorescence; 100% = response to 87 µM carbachol. 220,000 compounds, 0.18% hits. activation, % at 3 µM;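 active means activation above its plate's cutoff, the mean activation of test wells on that plate plus 3 SD, cut at about 19% in these data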
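Material: zebrafish TRPN1-YFP in HEK293 cells. Doses: one dose of 3 µM, 0.3% DMSO. Incubation: dye 1 h 37 °C plus 30 min RT. Measured by: intracellular calcium fluorescence with Fluo-8.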
OX1R antag-2 = blocks the human orexin 1 receptor | AID 485270 | OX1R-expressing cells, FRET antagonist read-out | 330,000 compounds, 1.8% hits | inhibition, % at 6.6 µM | O43613; in the data active means inhibition mostly above about 38%, no sharp cut-off; inactive means mostly below about 40%
TRPML3 agonist = human mucolipin-3 channel agonism | Q8TDD5 | HEK293 TRPML3-YFP, Fluo-8 calcium fluorescence; 100% = the carbachol control signal | activation, % at 3 µM | 220,000 compounds, 0.29% hits | AID 1448;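 active means activation above its plate's cutoff, the mean activation of the plate's test wells plus 3 SD, cut at about 12% in these data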
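system = HEK293 cells stably carrying human TRPML3-YFP | doses = one concentration, 3 µM nominal, 0.3% DMSO | timing = dye loading 1 h 37 °C then 30 min ambient, 125 s read | detection = Fluo-8 calcium dye fluorescence, ex 470-495, em 515-575 nm | benchmarks = high control carbachol 87 µM, low control DMSO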
CHO parental Ca = counter-screen: ATP calcium response change in parental CHO cells; inhibition, % at 5.6 µM; parental CHO-K1, ATP-induced calcium, Fluo-8 fluorescence; 330,000 compounds, 0.63% hits;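 active means inhibition above that plate's mean sample inhibition plus 3 SD, cut at about 26% in these data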
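Material – parental CHO cells · Reagent – ATP stimulus · Compound – single nominal dose of 5.6 µM per compound · Detection – Fluo-8 fluorescence · Read-out basis – percent inhibition of calcium signal · Controls – ATP-challenged DMSO wells low, unchallenged DMSO wells high · Repeats – no replicates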
OX1R HTRF confirm = confirmation of human orexin 1 receptor antagonists, HTRF format; 1,800 compounds, 49% hits; shares compounds with OX1R antag-2; OX1R-expressing cells, HTRF antagonist assay; inhibition, % at 6.6 µM; in the data active means inhibition above about 55%;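 further: CHO cells expressing OX1R stimulated with orexin A at about EC80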
CHO-K1 HTRF = counter-screen for OX1R antagonists: effect in parental CHO-K1 cells. shares compounds with OX1R antag-2. HTRF counterscreen. inhibition, % at 6.6 µM. 1,800 compounds, 48% hits. AID 493232; in the data active means inhibition above about 17%
Numbers stand for hits; – = inactive; · = not tested or not shown; + = active, no number. The list is not random: actives were taken first. Their share in the collection is about 2.5%.

SMILES	OX1R antag-1	zfTRPN1 agonist	OX1R antag-2	TRPML3 agonist	CHO parental Ca	OX1R HTRF confirm	CHO-K1 HTRF
Cc1ccn2cc(-c3cccc(NC(=O)c4ccccc4)c3)nc2c1	–	–	78	–	–	62	–
CCOC(=O)c1cc2c(=O)n3ccccc3nc2n(CCCOC)c1=NC(=O)c1ccncc1	–	–	85	–	–	–	33
COC(=O)c1ccccc1NC(=O)COc1ccc2c(c1)OCO2	–	·	80	·	–	63	–
CC(C)c1cc(C(=O)Nc2cccc(C(F)(F)F)c2)no1	–	–	–	–	–	·	·
Cn1nnnc1SCC(=O)C(C)(C)C	–	–	–	–	–	·	·
Cc1cccc(NC(=O)c2ccc([N+](=O)[O-])o2)n1	–	–	97	–	–	–	64
Cc1cc([N+](=O)[O-])nn1CC(=O)NC1CCCCC1	–	·	–	·	–	·	·
Cc1nnc(N/N=C/c2cc(C)n(-c3ccc(F)cc3)c2C)n1N	–	–	92	–	–	–	–

Bioassay records as filed in PubChem BioAssay.
